Measured values published in PMC2223369 (The Journal of General Physiology, 1999).

Assays:
[1] = test system: alpha subunit of type IIA sodium channels; assay: Use-dependent block, conditioning pulse protocol; assay type: cell-based, rat; settings: for use-dependent block, conditioning pulse protocol (in words): Fig. 5 and 6; for use-dependent block at 200 mV: wild-type channels, conditioning pulses to 200 mV
sodium channels = settings: ref Eaholtz et al., cited from earlier work
[2] = test system: alpha subunit of type IIA sodium channels; assay: Fast peptide block of LqTx-modified sodium channels, whole-cell patch clamp; assay type: cell-based, rat; settings: 100 nM LqTx; for fast block of LqTx-modified sodium channels (in words) / fraction of extrapolated peak sodium current unblocked at steady state: 1 mM peptide intracellular, 0 mV; for k b(0 mV), blocking rate / k u(0 mV), unblocking rate: 1 mM peptide, SEM; for k b(0 mV), blocking rate: calculated from τ and Fss by Eq. 2, mean ± SEM; for k u(0 mV), unblocking rate: calculated from τ and Fss by Eq. 3, mean ± SEM
How it was run: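 CHO cells stably expressing the channel alpha subunit, recorded 24 h after subculture; whole-cell patch clamp at 22–25°C. Pipette carries 1 mM test peptide, and recording starts about 20 min after break-in. LqTx-modified currents are elicited by steps from −80 mV to 0 mV. Decay is fit to a single exponential, with Fss = B/(A+B). kb and ku come from τ and Fss.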

[3] = test system: alpha subunit of type IIA sodium channels; assay: Recovery from fast block, two-pulse voltage protocol; assay type: cell-based, rat; settings: for time constant of recovery from fast block at −80 mV: interpulse −80 mV, mean ± SEM, n = 5
How it was run: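 CHO cells stably expressing the channel alpha subunit, under whole-cell clamp at 22–25°C with 1 mM test peptide in the pipette; channels LqTx-modified. Two 0-mV test pulses give the ratio I2/I1. The protocol is repeated 20× with the interpulse interval increased by Δt each time. Interpulse voltage is −80, −100, −120 or −140 mV. Recovery versus interval is fit to a single exponential for the time constant.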

[4] = 1 mM peptide, channels not modified by LqTx

## DIFMK-NH2
[1]; [4]
  use-dependent block, conditioning pulse protocol (in words): much less effective than ac-KIFMK-NH2

## ac-KAFAK-NH2
[1]; [4]
  use-dependent block, conditioning pulse protocol (in words): less effective
[1]; 1 mM peptide
  use-dependent block at 200 mV: > 60%
Sodium channels; 1994
  fast block of sodium channels (in words): did not produce fast block

## cyclic KIFMK (head to tail)
[2]
  fast block of LqTx-modified sodium channels (in words): did not exhibit significant fast block
[1]; [4]
  use-dependent block, conditioning pulse protocol (in words): nearly as potent in use-dependent block as ac-KIFMK-NH2
[1]; 1 mM peptide
  use-dependent block at 200 mV: ~100%

## KIFM-NH2
[2]
  fraction of extrapolated peak sodium current unblocked at steady state: 42%
  k b(0 mV), blocking rate: 1751 ± 163 s⁻¹
  k u(0 mV), unblocking rate: 1283 ± 149 s⁻¹
[1]; [4]
  use-dependent block, conditioning pulse protocol (in words): substantial use-dependent block

## FM-NH2
[1]; [4]
  use-dependent block, conditioning pulse protocol (in words): not effective in use-dependent block

## ac-KIQMK-NH2
[1]; [4]
  use-dependent block, conditioning pulse protocol (in words): did not produce significant block
Sodium channels; 1994
  fast block of sodium channels (in words): did not produce fast block
  use-dependent block (in words): ineffective in use-dependent block

## ac-DIFMT-NH2
[2]
  fast block of LqTx-modified sodium channels (in words): did not produce significant fast block
[1]; [4]
  use-dependent block, conditioning pulse protocol (in words): no effect at all

## ac-RIFMR-NH2
[2]
  fast block of LqTx-modified sodium channels (in words): rapidly blocked LqTx-modified sodium currents
  k u(0 mV), unblocking rate: 222 ± 33 s⁻¹
[1]; [4]
  use-dependent block, conditioning pulse protocol (in words): significantly more potent than ac-KIFMK-NH2

## NC(=O)[C@@H](N)Cc1ccccc1 [F-NH2, phenylalanine-amide]
[1]; [4]
  use-dependent block, conditioning pulse protocol (in words): not effective in use-dependent block

## Ac-KIFMTK-NH2
[2]
  k b(0 mV), blocking rate: 2881 ± 263 s⁻¹
  k u(0 mV), unblocking rate: 731 ± 8 s⁻¹
[1]; [4]
  use-dependent block, conditioning pulse protocol (in words): poor use-dependent blocker

## ac-KIFMK-NH2
[2]
  fraction of extrapolated peak sodium current unblocked at steady state: 21%
  k u(0 mV), unblocking rate: 587 ± 40 s⁻¹
[3]; 1 mM peptide, LqTx-modified channels
  time constant of recovery from fast block at −80 mV: 0.9 ms
[3]; 1 mM peptide, LqTx-modified channels, SEM
  time constant of recovery from fast block at −80 mV: 0.9 ± 0.3 ms
[3]; 1 mM peptide, LqTx-modified channels, interpulse −100 mV, n = 6
  time constant of recovery from fast block at −100 mV: 0.6 ± 0.1 ms
[3]; 1 mM peptide, LqTx-modified channels, interpulse −120 mV, n = 6
  time constant of recovery from fast block at −120 mV: 0.4 ± 0.1 ms
[3]; 1 mM peptide, LqTx-modified channels, interpulse −140 mV, n = 4
  time constant of recovery from fast block at −140 mV: 0.3 ± 0.1 ms
[3]; −80 mV
  time at which recovery from fast block was half complete: 0.9 ms
[1]; 1 mM peptide, 100 nM LqTx, n = 6, mean ± SEM, SEM
  fractional current (I12/I1) after 10 conditioning pulses to 200 mV, LqTx-modified channels: 0.03 ± 0.02
[1]; 1.0 mM peptide, 200-mV conditioning pulses
  use-dependent block in the absence or presence of LqTx: > 95%
[1]; 1 mM peptide, channels not modified by LqTx, Fig. 5 A
  conditioning voltage of half-maximal use-dependent block: +125 mV
[1]; 1.5 mM peptide, three cells, unmodified channels
  use-dependent block with conditioning pulses more positive than 150 mV: ~100%
[1]; mean zδ divided by two (two positive charges)
  δ of use-dependent block: 0.5
[1]; −80 mV
  time for half-maximal recovery from use-dependent block: more than 90 s
Sodium channels; voltage dependence of fast block, 1998
  δ value of fast block: 0.3

## KIFMT-NH2
[2]
  fast block of LqTx-modified sodium channels (in words): rapidly blocked LqTx-modified sodium currents
  k u(0 mV), unblocking rate: 386 ± 81 s⁻¹
[1]; [4]
  use-dependent block, conditioning pulse protocol (in words): much less effective than ac-KIFMK-NH2
